In brackets after ≈: the same amount, converted by molar mass. Activity calls are given as the source filed them. No cut-off for these calls is given here.
How the values were obtained:
Staphylococcus aureus [1] = test: Antibacterial activity against methicillin-resistant Staphylococcus aureus at 100 ug/ml by NCCLS method; format: functional, organism-based
Staphylococcus aureus [2] = test: Antibacterial activity against Staphylococcus aureus by NCCLS method; format: functional, organism-based
Method in brief: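 Microdilution per CLSI (formerly NCCLS). Samples run in duplicate, diluted in 0.9% saline in 96-well plates, then microbial suspensions added to reach the target inocula. Media and solvent controls in every assay. IC50 read from a plot of percent growth against concentration. MIC taken as the lowest concentration with no detectable growth; MBC as the lowest concentration that kills the organism.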

Staphylococcus aureus [3] = test: Antibacterial activity against methicillin-resistant Staphylococcus aureus by NCCLS method; format: functional, organism-based
Method in brief: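 MRSA tested in vitro by CLSI (formerly NCCLS) broth microdilution. Samples were diluted in 0.9% saline and run in duplicate in 96-well microplates. Cell suspension was added to reach the target inoculum, with media and solvent controls included. IC50 was taken from percent growth plotted against concentration. MIC was the lowest concentration with no detectable growth; MBC was the lowest concentration that killed the organism.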

Escherichia coli = test: Antibacterial activity against Escherichia coli at 100 ug/ml by NCCLS method; format: functional, organism-based
[4] = system: Mycobacterium intracellulare; test: Antibacterial activity against Mycobacterium intracellular at 100 ug/ml by NCCLS method; format: functional, organism-based
Cryptococcus neoformans = test: Antifungal activity against Cryptococcus neoformans at 100 ug/ml by NCCLS method; format: functional, organism-based
Candida albicans = test: Antifungal activity against Candida albicans at 100 ug/ml by NCCLS method; format: functional, organism-based
Vero = test: Cytotoxicity against african green monkey Vero cells up to 100 ug/ml; format: cell-based; conditions: chlorocebus sabaeus
Pseudomonas aeruginosa = test: Antibacterial activity against Pseudomonas aeruginosa at 100 ug/ml by NCCLS method; format: functional, organism-based
Aspergillus fumigatus = test: Antifungal activity against Aspergillus fumigatus at 100 ug/ml by NCCLS method; format: functional, organism-based
Staphylococcus aureus [5] = test: Antibacterial activity against Staphylococcus aureus infected in CD1 mouse thigh muscle assessed as reduction in colony forming unit at 15 mg/kg, ip administered 2 hrs after infection measured after 48 hrs relative to control; format: functional, Muscle tissue; parameters: scale not given: the % may be the effect or the level left; conditions: route intraperitoneal
Method in brief: (§1)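 Neutropenic thigh infection in CD-1 mice. Neutropenia induced by cyclophosphamide 100 mg/kg ip on days -4 and -1. Each rear thigh inoculated im with MRSA, 1.5 × 10⁶ cfu in 50 μL. n = 2 mice per group, each thigh a data point. Compound given ip starting 2 h post-inoculation; saline and vancomycin controls. Sacrifice at 48 h; thighs weighed, homogenized in 5.0 mL saline, plated for cfu/g tissue.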

Staphylococcus aureus [6] = test: Antibacterial activity against Staphylococcus aureus infected in CD1 mouse thigh muscle assessed as reduction in colony formation unit at 3.0 mg/kg, ip administered 2 hrs after infection measured after 48 hrs relative to control; format: functional, Muscle tissue; parameters: scale not given: the % may be the effect or the level left; conditions: route intraperitoneal; method in brief: as §1
Mus musculus = test: Toxicity in CD1 mouse up to 20 mg/kg, ip after 2 days; format: organism-based; parameters: dose 20 mg/kg, route intraperitoneal; conditions: in vivo, 48 h
Method in brief: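 Preliminary tolerance study: CD-1 mice dosed ip daily for 2 days at up to 20 mg/kg and watched for untoward effects.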

Staphylococcus aureus [7] = test: Antibacterial activity against Staphylococcus aureus infected in CD1 mouse thigh muscle assessed as reduction in colony forming unit at 3.0 mg/kg, ip administered 2 hrs after infection measured after 48 hrs; format: functional, Muscle tissue; conditions: route intraperitoneal; method in brief: as §1
Staphylococcus aureus [8] = test: Antibacterial activity against Staphylococcus aureus infected in CD1 mouse thigh muscle assessed as reduction in colony forming unit at 15 mg/kg, ip administered 2 hrs after infection measured after 48 hrs; format: functional, Muscle tissue; conditions: route intraperitoneal; method in brief: as §1

Compound	IC50 (Staphylococcus aureus [1])	MIC (Staphylococcus aureus [1])	IC50 (Staphylococcus aureus [2]) [µg/mL]	MIC (Staphylococcus aureus [2]) [µg/mL]	MIC (Staphylococcus aureus [3]) [µg/mL]	IC50 (Staphylococcus aureus [3]) [µg/mL]	Activity (Escherichia coli)	Activity [4]	Activity (Cryptococcus neoformans)	Activity (Candida albicans)	Activity (Vero)	Activity (Pseudomonas aeruginosa)	Activity (Aspergillus fumigatus)	Activity (Staphylococcus aureus [5]) [%]	Activity (Staphylococcus aureus [6]) [%]	Activity (Mus musculus)	Activity (Staphylococcus aureus [7]) [×10⁷ /g]	Activity (Staphylococcus aureus [8]) [×10⁷ /g]
COc1cccc(OC)c1C(=O)N[C@@H]1C(=O)N2[C@@H]1SC(C)(C)[C@@H]2C(=O)O [METHICILLIN]	Not Active	inactive	0.4 (≈ 1.05 µM)	2.5 (≈ 6.57 µM)	–	–	–	–	–	–	–	–	–	–	–	–	–	–
O=C(O)c1cn(C2CC2)c2cc(N3CCNCC3)c(F)cc2c1=O [CIPROFLOXACIN]	–	–	–	0.4 (≈ 1.21 µM)	0.3 (≈ 0.905 µM)	–	–	–	–	–	–	–	–	–	–	–	–	–
Cc1onc(-c2ccccc2Cl)c1C(=O)N[C@@H]1C(=O)N2[C@@H]1SC(C)(C)[C@@H]2C(=O)O [CLOXACILLIN]	–	–	–	–	–	8.9 (≈ 20.4 µM)	–	–	–	–	–	–	–	–	–	–	–	–
C[C@@H]1O[C@@H](Oc2c(-c3ccc(O)cc3)oc3cc(O)cc(O)c3c2=O)[C@H](OC(=O)/C=C/c2ccc(O)cc2)[C@H](OC(=O)/C=C\c2ccc(O)cc2)[C@H]1O	–	–	1.6 (≈ 2.21 µM)	5.8 (≈ 8 µM)	1.7 (≈ 2.35 µM)	0.8 (≈ 1.1 µM)	inactive	inactive	inactive	inactive	Non-toxic	inactive	inactive	–	–	–	–	–
C[C@@H]1O[C@@H](Oc2c(-c3ccc(O)cc3)oc3cc(O)cc(O)c3c2=O)[C@H](OC(=O)/C=C\c2ccc(O)cc2)[C@H](OC(=O)/C=C/c2ccc(O)cc2)[C@H]1O	–	–	1.4 (≈ 1.93 µM)	3.8 (≈ 5.24 µM)	1.3 (≈ 1.79 µM)	0.7 (≈ 0.966 µM)	inactive	inactive	inactive	inactive	Non-toxic	inactive	inactive	–	–	–	–	–
C[C@@H]1O[C@@H](Oc2c(-c3ccc(O)cc3)oc3cc(O)cc(O)c3c2=O)[C@H](OC(=O)/C=C/c2ccc(O)cc2)[C@H](OC(=O)/C=C/c2ccc(O)cc2)[C@H]1O	–	–	3.7 (≈ 5.11 µM)	13.3 (≈ 18.4 µM)	10 (≈ 13.8 µM)	2 (≈ 2.76 µM)	inactive	inactive	inactive	inactive	Non-toxic	inactive	inactive	78	67	Non-toxic	2.6	1.8
CCN1CCN(C(=O)N[C@@H](C(=O)N[C@@H]2C(=O)N3[C@@H]2SC(C)(C)[C@@H]3C(=O)O)c2ccccc2)C(=O)C1=O [PIPERACILLIN]	Not Active	inactive	–	–	–	–	–	–	–	–	–	–	–	–	–	–	–	–
